Experiments:
[1] = molecular target: Sterol O-acyltransferase 1 (Oryctolagus cuniculus); assay: In vitro inhibition of rabbit intestinal acyl coenzyme A:cholesterol acyltransferase using [1-14C]oleolyl-CoA
Rattus norvegicus = species: Rattus norvegicus; assay: Percent change in total cholesterol in cholic acid (0.5%)-cholesterol (1.5%)-peanut oil (5.5%)-fed rats; type: functional
How it was run: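 Acute screen: rats given a single gavage dose, 50 mg/kg standard unless noted, suspended in carboxymethylcellulose plus Tween-20 in water, then a single high-fat, high-cholesterol meal (0.5% cholic acid, 1.5% cholesterol, 5.5% peanut oil). Overnight rise in plasma total cholesterol measured as % change versus control. Stomachs checked for food. ANOVA with Fisher's multiple range test, p<0.05.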

| IC50 [1] | Compound | Change (Rattus norvegicus) |
| --- | --- | --- |
| 610 nM | CCCCC(=O)NCC(CNC(=O)Nc1c(C(C)C)cccc1C(C)C)c1ccccc1 (stereo unspecified) | -6% |
| 150 nM | CC(C)c1cccc(C(C)C)c1NC(=O)NCC(NC(=O)c1ccc2ccccc2[n+]1[O-])c1ccccc1 (stereo unspecified) | -21% |
| 51 nM | CC(C)c1cccc(C(C)C)c1NC(=O)NCC(NCc1ccccc1)c1ccccc1 (racemic) | -36% |
| 80 nM | COc1ccc(CNC(CNC(=O)Nc2c(C(C)C)cccc2C(C)C)C(C)C)cc1 (single isomer, unassigned; (-)) | -41% |
| – | COc1ccc(C(=O)NC(C)(C)CNC(=O)Nc2c(C(C)C)cccc2C(C)C)cc1 | -9% |
| 53 nM | CC(C)c1cccc(C(C)C)c1NC(=O)NCC(NCc1ccccc1)c1ccccc1 (stereo in doubt; 9k(+)) | -41% |
| 2300 nM | CC(C)c1cccc(C(C)C)c1NC(=O)NCC(NC(=O)c1cc2ccccc2[nH]1)c1ccccc1 (stereo unspecified) | -3% |
| 440 nM | CC(C)c1cccc(C(C)C)c1NC(=O)NCC(NC(=O)c1ccco1)c1ccccc1 (stereo unspecified) | -37% |
| 3200 nM | CC(C)c1cccc(C(C)C)c1NC(=O)NCC(NC(=O)c1ccncc1)c1ccccc1 (stereo unspecified) | -12% |
| 570 nM | CCCCCCC(=O)NC(COC(=O)Nc1c(C(C)C)cccc1C(C)C)c1ccccc1 (stereo in doubt; 34a(-)) | -2% |
| 440 nM | CC(C)c1cccc(C(C)C)c1NC(=O)NCC(NC(=O)c1cnccn1)c1ccccc1 (stereo unspecified) | -19% |
| 80 nM | CC(C)c1cccc(C(C)C)c1NC(=O)NCC(NC(=O)c1ccccn1)c1ccccc1 (stereo unspecified) | -24% |
| 48 nM | CC(C)c1cccc(C(C)C)c1NC(=O)NCC(NCc1ccco1)c1ccccc1 (single isomer, unassigned; (-)) | -18% |
| 150 nM | CC(C)c1cccc(C(C)C)c1NC(=O)NCC(NCc1ccc(N(C)C)cc1)c1ccccc1 (single isomer, unassigned; (-)) | -45% |
| 380 nM | CC(C)c1cccc(C(C)C)c1NC(=O)NCC(NC(=O)CCCCCBr)c1ccccc1 (stereo unspecified) | -36% |
| 370 nM | CC(C)c1cccc(C(C)C)c1NC(=O)NCC(NCc1cccnc1)c1ccccc1 (stereo unspecified) | -26% |
| 510 nM | CC(C)c1cccc(C(C)C)c1NC(=O)NCC(NC(=O)c1ccc(C(F)(F)F)cc1)c1ccccc1 (stereo unspecified) | -9% |
| 5100 nM | CCCCCCC(=O)NC(COC(=O)Nc1c(C(C)C)cccc1C(C)C)c1ccccc1 (single isomer, unassigned; (+)) | – |
| – | CCCCCCCCCCC(C)(C)C(=O)Nc1c(OC)cc(OC)cc1OC [CL-976] | -44% |
| 48 nM | CC(C)c1cccc(C(C)C)c1NC(=O)NCC(NCc1ccoc1)c1ccccc1 (stereo unspecified) | -38% |
| 45 nM | CC(C)c1cccc(C(C)C)c1NC(=O)NCC(NCc1ccccc1C(F)(F)F)c1ccccc1 (single isomer, unassigned; (-)) | -42% |
| 33 nM | CC(C)c1cccc(C(C)C)c1NC(=O)NCC(NCc1ccccc1)c1ccccc1 (single isomer, unassigned; (-)) | -29% |

| IC50 [1] | Compound | Change (Rattus norvegicus) |
| --- | --- | --- |
| 490 nM | CC(C)c1cccc(C(C)C)c1NC(=O)NCC(NCc1ccc(O)c(CN(C)C)c1)c1ccccc1 (single isomer, unassigned; (-)) | -46% |
| 7600 nM | CC(C)c1cccc(C(C)C)c1NC(=O)NCC(CN(Cc1ccccc1)Cc1ccccc1)c1ccccc1 (stereo unspecified) | – |
| 90 nM | CCCC(CCC)(CNC(=O)Nc1c(C(C)C)cccc1C(C)C)NC(=O)c1ccc(OC)cc1 | -25% |
| 1200 nM | CC(C)c1cccc(C(C)C)c1NC(=O)NCC(NCc1ccncc1)c1ccccc1 (single isomer, unassigned; (+)) | -19% |
| 970 nM | CC(C)c1cccc(C(C)C)c1NC(=O)NCC(NC(=O)c1cccc2ccccc12)c1ccccc1 (stereo unspecified) | -14% |
| 350 nM | Cc1ccc(C(=O)NC(CNC(=O)Nc2c(C(C)C)cccc2C(C)C)c2ccccc2)cc1 (stereo unspecified) | -1% |
| 52 nM | Cc1ccc(CNC(CNC(=O)Nc2c(C(C)C)cccc2C(C)C)c2ccccc2)cc1 (racemic) | -45% |
| 99 nM | CC(C)c1cccc(C(C)C)c1NC(=O)NCC(NCc1ccco1)c1ccccc1 (single isomer, unassigned; (+)) | -23% |
| 610 nM | COc1ccc(C(=O)NC(C)(CNC(=O)Nc2c(C(C)C)cccc2C(C)C)c2ccccn2)cc1 (racemic) | -23% |
| 250 nM | COc1ccc(C(=O)NC(CNC(=O)Nc2c(C(C)C)cccc2C(C)C)C2CCCCC2)cc1 (racemic) | -15% |
| 330 nM | COc1ccc(C(=O)NC(CNC(=O)Nc2c(C(C)C)cccc2C(C)C)c2ccccc2)cc1 (stereo unspecified) | -7% |
| 590 nM | CCCCCCCCCC(=O)NC(CNC(=O)Nc1c(C(C)C)cccc1C(C)C)c1ccccc1 (stereo unspecified) | -29% |
| 70 nM | COc1ccc(CNC(CNC(=O)Nc2c(C(C)C)cccc2C(C)C)c2ccccc2)cc1 (stereo in doubt; 9m(+)) | -36% |
| 51 nM | CC(C)c1cccc(C(C)C)c1NC(=O)NCC(NCc1cccs1)c1ccccc1 (single isomer, unassigned; (+)) | -19% |
| 200 nM | CCCCCCCCCCCC(=O)NC(COC(=O)Nc1c(C(C)C)cccc1C(C)C)c1ccccc1 (stereo unspecified) | -16% |
| – | CC(C)c1cccc(C(C)C)c1NC(=O)OCC(NCc1ccc(N(C)C)cc1)c1ccccc1.Cl (stereo unspecified) | -23% |
| 490 nM | COc1ccc(CNC(CCSC)CNC(=O)Nc2c(C(C)C)cccc2C(C)C)cc1 (single isomer, unassigned; (+)) | -31% |
| 500 nM | COc1ccc(C(=O)NC2(CNC(=O)Nc3c(C(C)C)cccc3C(C)C)CCCC2)cc1 | -6% |
| 160 nM | CC(C)c1cccc(C(C)C)c1NC(=O)NCC(CNCc1ccccc1)c1ccccc1 (stereo unspecified) | -46% |
| 2800 nM | CC(C)c1cccc(C(C)C)c1NC(=O)NCC(NC(=O)CCCCCN(CCO)CCO)c1ccccc1 (stereo unspecified) | -4% |
| 77 nM | CCCCCCCCCCCC(=O)NC(CNC(=O)Nc1c(C(C)C)cccc1C(C)C)c1ccccc1 (stereo unspecified) | -16% |
| 1700 nM | CCCCCCCCCCCCCCCCCC(=O)NC(CNC(=O)Nc1c(C(C)C)cccc1C(C)C)c1ccccc1 (stereo unspecified) | 8% |

| IC50 [1] | Compound | Change (Rattus norvegicus) |
| --- | --- | --- |
| 3600 nM | CC(C)c1cccc(C(C)C)c1NC(=O)NC(CNC(=O)c1ccccc1)c1ccccc1 (stereo unspecified) | – |
| 64 nM | CC(C)c1cccc(C(C)C)c1NC(=O)NCC(NCC1CC1)c1ccccc1 (single isomer, unassigned; (-)) | -51% |
| 45 nM | CC(C)c1cccc(C(C)C)c1NC(=O)NCC(NCc1cccc([N+](=O)[O-])c1)c1ccccc1 (single isomer, unassigned; (-)) | -32% |
| 300 nM | CC(C)c1cccc(C(C)C)c1NC(=O)NCC(CNC(=O)c1ccccn1)c1ccccc1 (stereo unspecified) | -7% |
| 430 nM | CCCCC(=O)NC(CNC(=O)Nc1c(C(C)C)cccc1C(C)C)c1ccccc1 (stereo unspecified) | -8% |
| 270 nM | COc1ccc(CNC(CNC(=O)Nc2c(C(C)C)cccc2C(C)C)Cc2ccccc2)cc1 (single isomer, unassigned; (-)) | -30% |
| 49 nM | CCCCCCNC(CNC(=O)Nc1c(C(C)C)cccc1C(C)C)c1ccccc1 (racemic) | -41% |
| 150 nM | CC(C)c1cccc(C(C)C)c1NC(=O)NCC(NC(=O)c1ccc2ccccc2n1)c1ccccc1 (stereo unspecified) | -31% |
| 230 nM | CCCCCCCCCCCCCCCCCCNC(CNC(=O)Nc1c(C(C)C)cccc1C(C)C)c1ccccc1 (racemic) | -3% |
| 2500 nM | CC(C)c1cccc(C(C)C)c1NC(=O)OCC(NC(=O)OC(C)(C)C)c1ccccc1 (stereo unspecified) | – |
| 60 nM | CC(C)c1cccc(C(C)C)c1NC(=O)NCC(NCc1ccc(N(C)C)cc1)c1ccccc1 (stereo in doubt; 9n(+)) | -56% |
| 110 nM | CCCCCNC(CNC(=O)Nc1c(C(C)C)cccc1C(C)C)c1ccccc1 (racemic) | -38% |
| 48 nM | COc1ccc(CNC(CNC(=O)Nc2c(C(C)C)cccc2C(C)C)c2ccccc2)cc1 (racemic) | -54% |
| 140 nM | CC(C)c1cccc(C(C)C)c1NC(=O)NCC(NCc1ccccn1)c1ccccc1 (stereo unspecified) | -15% |
| 45 nM | COc1ccccc1CNC(CNC(=O)Nc1c(C(C)C)cccc1C(C)C)c1ccccc1 (single isomer, unassigned; (-)) | -23% |
| 410 nM | CC(C)c1cccc(C(C)C)c1NC(=O)NCC(Cc1ccccc1)NCc1ccccc1O (stereo unspecified) | -37% |
| > 10000 nM | CC(C)c1cccc(C(C)C)c1NC(=O)NCC(CN(C)Cc1ccccc1)c1ccccc1 (stereo unspecified) | – |
| 50 nM | COc1ccc(CNC(CNC(=O)Nc2c(C(C)C)cccc2C(C)C)CC(C)C)cc1 (stereo unspecified) | -32% |
| 110 nM | CCCCCCCNC(CNC(=O)Nc1c(C(C)C)cccc1C(C)C)c1ccccc1 (racemic) | -25% |
| 39 nM | COc1ccc(CNC(CNC(=O)Nc2c(C(C)C)cccc2C(C)C)c2ccccc2)cc1 (single isomer, unassigned; (-)) | -45% |

| Compound | IC50 [1] | Change (Rattus norvegicus) |
| --- | --- | --- |
| CCCCCCCCCC(=O)NC(CNC(=O)Oc1c(C(C)C)cccc1C(C)C)c1ccccc1 (racemic) | 760 nM | 25% |
| CCCCCCCCCCCC(=O)NC(CNC(=O)Oc1c(C(C)C)cccc1C(C)C)c1ccccc1 (single isomer, unassigned; (-)) | 51 nM | 25% |
| CC(C)c1cccc(C(C)C)c1OC(=O)NCC(NC(=O)OC(C)(C)C)c1ccccc1 (single isomer, unassigned; (-)) | 430 nM | 20% |
